Laboratory results as given in ChEMBL document CHEMBL2346629, “Discovery and characterization of novel allosteric FAK inhibitors” (Eur J Med Chem, 2013).

Key:
[1] = biological target: Myotonin-protein kinase (Homo sapiens) (UniProt Q09013); assay: Inhibition of DMPK (unknown origin) using [gamma-33P]ATP assessed as residual activity at 3 uM
Summary of the method: (§1)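 Reaction Biology HotSpot radiometric profiling panel of 288 kinases (261 wild-type, 27 mutant). Kinase activity was read out by incorporation of [γ-33P]ATP.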

[2] = biological target: Dual specificity protein kinase CLK4 (Homo sapiens) (UniProt Q9HAZ1); assay: Inhibition of CLK4 (unknown origin) using [gamma-33P]ATP assessed as residual activity at 3 uM; summary of the method: as §1
[3] = biological target: Protein kinase C gamma type (Homo sapiens) (UniProt P05129); assay: Inhibition of PKCgamma (unknown origin) using [gamma-33P]ATP assessed as residual activity at 3 uM
[4] = biological target: NUAK family SNF1-like kinase 1 (Homo sapiens) (UniProt O60285); assay: Inhibition of ARK5 (unknown origin) using [gamma-33P]ATP assessed as residual activity at 3 uM
Chain of NUAK family SNF1-like kinase 1 (Homo sapiens) (O60285 whole entry): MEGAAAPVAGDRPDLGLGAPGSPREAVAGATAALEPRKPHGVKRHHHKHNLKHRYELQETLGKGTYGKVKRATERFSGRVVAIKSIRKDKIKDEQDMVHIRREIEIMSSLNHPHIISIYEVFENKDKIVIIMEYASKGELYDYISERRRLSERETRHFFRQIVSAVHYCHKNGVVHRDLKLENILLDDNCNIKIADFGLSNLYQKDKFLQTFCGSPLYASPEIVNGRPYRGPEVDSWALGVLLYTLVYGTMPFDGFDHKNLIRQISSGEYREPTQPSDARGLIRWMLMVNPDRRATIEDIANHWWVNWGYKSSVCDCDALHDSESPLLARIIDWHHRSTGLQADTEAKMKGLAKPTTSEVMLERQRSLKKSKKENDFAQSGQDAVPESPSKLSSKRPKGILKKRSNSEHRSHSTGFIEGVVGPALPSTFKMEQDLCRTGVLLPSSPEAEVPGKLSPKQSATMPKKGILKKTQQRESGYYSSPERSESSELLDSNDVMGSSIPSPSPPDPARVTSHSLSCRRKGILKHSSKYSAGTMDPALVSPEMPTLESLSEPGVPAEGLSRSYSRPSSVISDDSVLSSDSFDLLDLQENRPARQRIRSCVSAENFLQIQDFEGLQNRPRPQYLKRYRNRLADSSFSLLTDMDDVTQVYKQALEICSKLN
Summary of the method: (§2)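 Radiometric profiling across 288 kinases (261 wild-type, 27 mutant), run as an outsourced service. Inhibition read out as [gamma-33P]ATP incorporation into substrate.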

[5] = biological target: Tyrosine-protein kinase Lck (Homo sapiens) (UniProt P06239); assay: Inhibition of LCK (unknown origin) using [gamma-33P]ATP assessed as residual activity at 3 uM
Summary of the method: (§3)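 Radiometric kinase profiling service covering 288 kinases (261 wild-type, 27 mutant). Inhibition was read as incorporation from [γ-³³P]ATP.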

[6] = biological target: Calcium/calmodulin-dependent protein kinase type 1 (Homo sapiens) (UniProt Q14012); assay: Inhibition of CAMK1a (unknown origin) using [gamma-33P]ATP assessed as residual activity at 3 uM; summary of the method: as §2
Chain of Calcium/calmodulin-dependent protein kinase type 1 (Homo sapiens) (Q14012 whole entry, looked up): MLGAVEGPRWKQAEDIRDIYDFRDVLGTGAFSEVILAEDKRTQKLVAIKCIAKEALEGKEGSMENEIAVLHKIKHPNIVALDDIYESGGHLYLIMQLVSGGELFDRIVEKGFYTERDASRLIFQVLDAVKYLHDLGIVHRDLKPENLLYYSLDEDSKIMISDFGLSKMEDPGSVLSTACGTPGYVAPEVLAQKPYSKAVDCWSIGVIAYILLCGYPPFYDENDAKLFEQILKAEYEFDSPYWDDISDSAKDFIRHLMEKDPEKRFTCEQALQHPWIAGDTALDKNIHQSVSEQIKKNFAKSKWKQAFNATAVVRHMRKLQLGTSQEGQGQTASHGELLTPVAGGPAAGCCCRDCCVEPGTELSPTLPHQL

[7] = biological target: Protein kinase C delta type (Homo sapiens) (UniProt Q05655); assay: Inhibition of PKCd (unknown origin) using [gamma-33P]ATP assessed as residual activity at 3 uM
[8] = biological target: Platelet-derived growth factor receptor alpha (Homo sapiens) (UniProt P16234); assay: Inhibition of PDGFRa (unknown origin) using [gamma-33P]ATP assessed as residual activity at 3 uM
[9] = biological target: CDK9/Cyclin K (Homo sapiens) (UniProt P50750+O75909); assay: Inhibition of CDK9/cyclin K (unknown origin) using [gamma-33P]ATP assessed as residual activity at 3 uM; type: protein-complex assay; summary of the method: as §2
[10] = biological target: Serine/threonine-protein kinase TAO2 (Homo sapiens) (UniProt Q9UL54); assay: Inhibition of TAOK2 (unknown origin) using [gamma-33P]ATP assessed as residual activity at 3 uM
[11] = biological target: Casein kinase II subunit alpha' (Homo sapiens) (UniProt P19784); assay: Inhibition of CK2a2 (unknown origin) using [gamma-33P]ATP assessed as residual activity at 3 uM; summary of the method: as §1
Chain of Casein kinase II subunit alpha' (Homo sapiens) (P19784 whole entry, looked up): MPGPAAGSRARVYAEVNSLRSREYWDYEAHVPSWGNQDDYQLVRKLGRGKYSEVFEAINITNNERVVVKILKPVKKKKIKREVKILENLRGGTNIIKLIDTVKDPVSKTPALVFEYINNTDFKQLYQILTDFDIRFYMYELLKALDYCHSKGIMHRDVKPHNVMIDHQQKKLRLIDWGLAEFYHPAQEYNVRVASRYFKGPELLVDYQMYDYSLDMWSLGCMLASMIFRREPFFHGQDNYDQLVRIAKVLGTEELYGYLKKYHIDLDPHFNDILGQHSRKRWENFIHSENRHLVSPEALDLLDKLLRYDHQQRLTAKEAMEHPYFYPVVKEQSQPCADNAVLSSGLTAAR

[12] = biological target: Serine/threonine-protein kinase TAO3 (Homo sapiens) (UniProt Q9H2K8); assay: Inhibition of TAOK3 (unknown origin) using [gamma-33P]ATP assessed as residual activity at 3 uM
Chain of Serine/threonine-protein kinase TAO3 (Homo sapiens) (Q9H2K8 whole entry): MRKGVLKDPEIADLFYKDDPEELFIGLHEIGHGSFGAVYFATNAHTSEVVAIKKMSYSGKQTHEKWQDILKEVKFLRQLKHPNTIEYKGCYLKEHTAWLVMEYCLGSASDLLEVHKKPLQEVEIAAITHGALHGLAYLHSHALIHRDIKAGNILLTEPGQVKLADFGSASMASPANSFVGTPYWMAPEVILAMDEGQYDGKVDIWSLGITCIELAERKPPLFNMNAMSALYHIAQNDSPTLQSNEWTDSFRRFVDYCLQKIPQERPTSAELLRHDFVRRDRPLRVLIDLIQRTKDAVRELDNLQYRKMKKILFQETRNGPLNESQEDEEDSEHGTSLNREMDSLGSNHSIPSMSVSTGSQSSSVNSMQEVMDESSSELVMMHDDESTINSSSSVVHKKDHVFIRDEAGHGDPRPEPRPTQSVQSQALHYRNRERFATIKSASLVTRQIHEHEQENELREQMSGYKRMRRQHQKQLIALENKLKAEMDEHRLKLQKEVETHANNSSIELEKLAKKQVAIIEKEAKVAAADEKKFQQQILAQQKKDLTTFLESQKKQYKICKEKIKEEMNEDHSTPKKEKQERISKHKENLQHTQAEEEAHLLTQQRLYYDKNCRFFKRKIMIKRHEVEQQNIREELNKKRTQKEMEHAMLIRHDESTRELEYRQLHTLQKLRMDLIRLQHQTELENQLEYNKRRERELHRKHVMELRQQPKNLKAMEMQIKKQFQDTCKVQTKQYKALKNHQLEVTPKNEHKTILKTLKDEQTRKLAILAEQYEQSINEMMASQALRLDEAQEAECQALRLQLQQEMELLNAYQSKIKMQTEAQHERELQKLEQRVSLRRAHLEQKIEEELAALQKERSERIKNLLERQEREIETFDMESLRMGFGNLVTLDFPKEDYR

[13] = biological target: Serine/threonine-protein kinase N2 (Homo sapiens) (UniProt Q16513); assay: Inhibition of PKN2 (unknown origin) using [gamma-33P]ATP assessed as residual activity at 3 uM
[14] = biological target: Serine/threonine-protein kinase Nek9 (Homo sapiens) (UniProt Q8TD19); assay: Inhibition of NEK9 (unknown origin) using [gamma-33P]ATP assessed as residual activity at 3 uM
[15] = tested on: Mast/stem cell growth factor receptor Kit (Homo sapiens), P10721 [D816H]; assay: Inhibition of c-Kit D816H mutant (unknown origin) using [gamma-33P]ATP assessed as residual activity at 3 uM
[16] = biological target: Serine/threonine-protein kinase 24 (Homo sapiens) (UniProt Q9Y6E0); assay: Inhibition of MST3 (unknown origin) using [gamma-33P]ATP assessed as residual activity at 3 uM
[17] = biological target: cGMP-dependent protein kinase 1 (Homo sapiens) (UniProt Q13976); assay: Inhibition of PKG1a (unknown origin) using [gamma-33P]ATP assessed as residual activity at 3 uM
Chain of cGMP-dependent protein kinase 1 (Homo sapiens) (Q13976 whole entry): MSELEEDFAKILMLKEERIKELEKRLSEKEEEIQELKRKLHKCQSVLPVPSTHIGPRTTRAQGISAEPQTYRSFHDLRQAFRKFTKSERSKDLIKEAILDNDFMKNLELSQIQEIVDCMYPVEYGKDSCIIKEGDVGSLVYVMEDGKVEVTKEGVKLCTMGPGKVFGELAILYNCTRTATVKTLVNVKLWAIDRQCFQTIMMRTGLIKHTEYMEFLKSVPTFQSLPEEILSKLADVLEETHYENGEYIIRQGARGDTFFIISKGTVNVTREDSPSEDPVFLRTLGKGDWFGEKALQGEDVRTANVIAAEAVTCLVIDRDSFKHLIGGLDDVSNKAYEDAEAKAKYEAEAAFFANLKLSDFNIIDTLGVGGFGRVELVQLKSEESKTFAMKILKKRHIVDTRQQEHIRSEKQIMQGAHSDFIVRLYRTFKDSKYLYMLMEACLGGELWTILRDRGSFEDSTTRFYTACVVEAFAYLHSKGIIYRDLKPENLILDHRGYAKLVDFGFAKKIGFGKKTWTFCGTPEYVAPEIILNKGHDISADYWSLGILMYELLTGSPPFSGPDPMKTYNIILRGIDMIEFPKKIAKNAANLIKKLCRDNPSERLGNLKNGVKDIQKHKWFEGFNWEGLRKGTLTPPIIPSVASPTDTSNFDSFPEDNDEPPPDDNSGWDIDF

[18] = biological target: Homeodomain-interacting protein kinase 3 (Homo sapiens) (UniProt Q9H422); assay: Inhibition of HIPK3 (unknown origin) using [gamma-33P]ATP assessed as residual activity at 3 uM; summary of the method: as §3
[19] = biological target: Insulin receptor (Homo sapiens) (UniProt P06213); assay: Inhibition of IR (unknown origin) using [gamma-33P]ATP assessed as residual activity at 3 uM; summary of the method: as §3
[20] = biological target: Calcium/calmodulin-dependent protein kinase type II subunit beta (Homo sapiens) (UniProt Q13554); assay: Inhibition of CAMK2b (unknown origin) using [gamma-33P]ATP assessed as residual activity at 3 uM; summary of the method: as §2
[21] = biological target: Ephrin type-B receptor 3 (Homo sapiens) (UniProt P54753); assay: Inhibition of EPHB3 (unknown origin) using [gamma-33P]ATP assessed as residual activity at 3 uM; summary of the method: as §1
[22] = biological target: Tyrosine-protein kinase Lyn (Homo sapiens) (UniProt P07948); assay: Inhibition of LYN-B (unknown origin) using [gamma-33P]ATP assessed as residual activity at 3 uM; summary of the method: as §3
[23] = biological target: Serine/threonine-protein kinase PLK1 (Homo sapiens) (UniProt P53350); assay: Inhibition of PLK1 (unknown origin) using [gamma-33P]ATP assessed as residual activity at 3 uM
[24] = biological target: Tyrosine-protein kinase HCK (Homo sapiens) (UniProt P08631); assay: Inhibition of HCK (unknown origin) using [gamma-33P]ATP assessed as residual activity at 3 uM; summary of the method: as §3
[25] = tested on: Serine/threonine-protein kinase Chk2 (Homo sapiens), O96017 [I157T]; assay: Inhibition of CHK2 I157T mutant (unknown origin) using [gamma-33P]ATP assessed as residual activity at 3 uM
[26] = biological target: Calcium/calmodulin-dependent protein kinase type II subunit delta (Homo sapiens) (UniProt Q13557); assay: Inhibition of CAMK2d (unknown origin) using [gamma-33P]ATP assessed as residual activity at 3 uM; summary of the method: as §2
Chain of Calcium/calmodulin-dependent protein kinase type II subunit delta (Homo sapiens) (Q13557 whole entry): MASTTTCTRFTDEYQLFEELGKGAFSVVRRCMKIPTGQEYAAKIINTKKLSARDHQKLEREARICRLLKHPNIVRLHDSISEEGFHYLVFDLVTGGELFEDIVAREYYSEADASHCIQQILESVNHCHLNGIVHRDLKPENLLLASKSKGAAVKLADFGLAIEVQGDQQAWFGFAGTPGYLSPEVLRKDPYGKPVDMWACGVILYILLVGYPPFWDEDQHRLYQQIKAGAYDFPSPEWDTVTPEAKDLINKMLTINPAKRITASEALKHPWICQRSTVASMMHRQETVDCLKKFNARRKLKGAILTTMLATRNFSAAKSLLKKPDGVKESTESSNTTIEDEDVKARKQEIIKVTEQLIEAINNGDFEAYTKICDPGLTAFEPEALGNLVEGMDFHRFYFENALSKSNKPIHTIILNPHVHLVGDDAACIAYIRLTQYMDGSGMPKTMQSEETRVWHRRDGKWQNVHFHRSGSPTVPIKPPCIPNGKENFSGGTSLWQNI

[27] = biological target: Serine/threonine-protein kinase D2 (Homo sapiens) (UniProt Q9BZL6); assay: Inhibition of PKD2 (unknown origin) using [gamma-33P]ATP assessed as residual activity at 3 uM
[28] = biological target: Tyrosine-protein kinase Mer (Homo sapiens) (UniProt Q12866); assay: Inhibition of c-MER (unknown origin) using [gamma-33P]ATP assessed as residual activity at 3 uM
[29] = biological target: Serine/threonine-protein kinase MARK1 (Homo sapiens) (UniProt Q9P0L2); assay: Inhibition of MARK1 (unknown origin) using [gamma-33P]ATP assessed as residual activity at 3 uM
Summary of the method: (§4)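 Contract radiometric panel screen of 288 kinases (261 wild-type, 27 mutant). Inhibition was read by [gamma-33P]ATP radioactivity incorporation.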

[30] = biological target: Misshapen-like kinase 1 (Homo sapiens) (UniProt Q8N4C8); assay: Inhibition of MINK (unknown origin) using [gamma-33P]ATP assessed as residual activity at 3 uM; summary of the method: as §4
[31] = biological target: G protein-coupled receptor kinase 3 (Homo sapiens) (UniProt P35626); assay: Inhibition of GRK3 (unknown origin) using [gamma-33P]ATP assessed as residual activity at 3 uM; summary of the method: as §3

Chain of Myotonin-protein kinase (Homo sapiens) (Q09013 whole entry): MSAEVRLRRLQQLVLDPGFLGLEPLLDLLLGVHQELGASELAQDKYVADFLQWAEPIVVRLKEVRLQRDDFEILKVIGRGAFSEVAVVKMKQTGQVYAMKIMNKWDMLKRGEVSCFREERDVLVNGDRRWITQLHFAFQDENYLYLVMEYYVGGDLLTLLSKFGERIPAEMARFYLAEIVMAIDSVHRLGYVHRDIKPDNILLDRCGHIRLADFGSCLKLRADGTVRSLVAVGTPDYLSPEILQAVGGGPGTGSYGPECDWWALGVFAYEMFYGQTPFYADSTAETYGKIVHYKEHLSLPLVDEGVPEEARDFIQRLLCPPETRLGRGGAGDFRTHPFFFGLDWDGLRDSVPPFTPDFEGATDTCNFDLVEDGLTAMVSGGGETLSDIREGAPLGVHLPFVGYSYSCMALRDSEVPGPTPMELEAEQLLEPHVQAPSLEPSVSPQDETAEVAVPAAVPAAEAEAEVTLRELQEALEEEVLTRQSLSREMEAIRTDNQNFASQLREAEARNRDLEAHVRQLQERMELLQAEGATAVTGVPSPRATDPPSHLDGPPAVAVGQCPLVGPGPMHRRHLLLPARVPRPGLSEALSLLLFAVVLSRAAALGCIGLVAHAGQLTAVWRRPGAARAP

- Activity [1]: 103%
- Activity [2]: 51%
- Activity [3]: 96%
- Activity [4]: 84%
- Activity [5]: 87%
- Activity [6]: 91%
- Activity [7]: 91%
- Activity [8]: 87%
- Activity [9]: 97%
- Activity [10]: 100%
- Activity [11]: 53%
- Activity [12]: 103%
- Activity [13]: 91%
- Activity [15]: 52%
- Activity [16]: 73%
- Activity [17]: 95%
- Activity [18]: 104%
- Activity [19]: 94%
- Activity [20]: 90%
- Activity [21]: 95%
- Activity [22]: 78%
- Activity [23]: 96%
- Activity [24]: 74%
- Activity [25]: 61%
- Activity [26]: 95%
- Activity [27]: 98%
- Activity [28]: 86%
- Activity [29]: 94%
- Activity [30]: 55%
- Activity [31]: 93%
Structure (SMILES): CCc1ccc(-c2ccc3c(c2)-c2[nH]ncc2S(=O)(=O)N3C)cc1
- Activity [14]: 78%
